Activity data for four molecules are collected here from ChEMBL document CHEMBL4043068, “(±)-Uncarilins A and B, Dimeric Isoechinulin-Type Alkaloids from Uncaria rhynchophylla” (J Nat Prod, 2017).

Each structure is given as a SMILES string. Activity calls are given as the source filed them. The calls are words filed in the database; no cut-off is given here.

Format in all cases: functional, cell-based
In assay [1] the target is T1, Melatonin receptor type 1B (Homo sapiens) (UniProt P49286).
T1 sequence (whole entry): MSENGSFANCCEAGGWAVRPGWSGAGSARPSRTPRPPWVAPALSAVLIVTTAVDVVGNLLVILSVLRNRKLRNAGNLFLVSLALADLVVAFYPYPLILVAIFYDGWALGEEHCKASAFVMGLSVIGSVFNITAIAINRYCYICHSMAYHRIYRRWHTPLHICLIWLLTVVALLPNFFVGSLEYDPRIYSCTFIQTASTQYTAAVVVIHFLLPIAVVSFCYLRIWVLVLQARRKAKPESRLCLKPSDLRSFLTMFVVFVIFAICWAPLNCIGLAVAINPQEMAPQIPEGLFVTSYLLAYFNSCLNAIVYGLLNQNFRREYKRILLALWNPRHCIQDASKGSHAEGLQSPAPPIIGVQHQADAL
Put plainly: Agonist activity at human MT2 receptor expressed in HEK293 cells incubated for 1 hr by Fluo-8 dye based calcium assay. The method in brief: (§1)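 HEK293 cells stably expressing the human receptor, kept in DMEM with 10% FBS, seeded at 4 × 10^4 cells/well on Matrigel-coated plates and incubated overnight (5% CO2, 37 °C). Fluo-8 wash-free calcium dye loaded for 1 h at 37 °C. Samples in Hank's balanced salt solution, tested at 0.25 mM. Calcium fluorescence read on a FlexStation3 plate reader.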

The target in assay [2] is T2, 5-hydroxytryptamine receptor 1A (Homo sapiens) (UniProt P08908).
T2 sequence (whole entry): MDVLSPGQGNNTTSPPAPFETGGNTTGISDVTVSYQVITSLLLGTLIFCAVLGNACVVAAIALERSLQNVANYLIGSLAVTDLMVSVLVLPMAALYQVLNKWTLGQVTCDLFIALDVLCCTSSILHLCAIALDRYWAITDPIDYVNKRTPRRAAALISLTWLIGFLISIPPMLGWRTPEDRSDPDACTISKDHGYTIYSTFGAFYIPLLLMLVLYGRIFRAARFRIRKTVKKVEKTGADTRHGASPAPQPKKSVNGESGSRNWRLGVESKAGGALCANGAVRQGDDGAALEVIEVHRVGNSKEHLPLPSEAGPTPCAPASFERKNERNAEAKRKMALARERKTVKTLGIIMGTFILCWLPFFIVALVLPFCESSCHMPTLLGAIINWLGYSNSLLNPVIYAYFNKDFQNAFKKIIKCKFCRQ
In words: Agonist activity at human 5HT1A receptor expressed in HEK293 cells incubated for 1 hr by Fluo-8 dye based calcium assay. The method in brief:
as §1

Assay [3] deals with Melatonin receptor type 1A (Homo sapiens) (UniProt P48039). Put plainly: Agonist activity at human MT1 receptor expressed in HEK293 cells incubated for 1 hr by Fluo-8 dye based calcium assay. The method in brief: as §1
Assay [4] concerns the target T3, 5-hydroxytryptamine receptor 2C (Homo sapiens) (UniProt P28335).
T3 sequence (whole entry): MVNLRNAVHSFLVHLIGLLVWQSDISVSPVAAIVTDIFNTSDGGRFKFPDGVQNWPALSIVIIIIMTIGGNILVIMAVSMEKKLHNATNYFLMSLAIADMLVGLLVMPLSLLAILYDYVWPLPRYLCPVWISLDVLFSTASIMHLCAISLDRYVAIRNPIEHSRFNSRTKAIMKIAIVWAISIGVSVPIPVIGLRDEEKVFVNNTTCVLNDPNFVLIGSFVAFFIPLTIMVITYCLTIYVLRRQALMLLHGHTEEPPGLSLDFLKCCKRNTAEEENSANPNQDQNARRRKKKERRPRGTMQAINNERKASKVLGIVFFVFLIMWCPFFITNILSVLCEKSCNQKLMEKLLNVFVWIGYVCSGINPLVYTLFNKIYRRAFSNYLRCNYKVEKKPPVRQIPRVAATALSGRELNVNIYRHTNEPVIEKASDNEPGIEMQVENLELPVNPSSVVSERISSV
Put plainly: Agonist activity at human 5HT2C receptor expressed in HEK293 cells incubated for 1 hr by Fluo-8 dye based calcium assay. Summed up:
as §1

Chain of Melatonin receptor type 1A (Homo sapiens) (P48039 whole entry): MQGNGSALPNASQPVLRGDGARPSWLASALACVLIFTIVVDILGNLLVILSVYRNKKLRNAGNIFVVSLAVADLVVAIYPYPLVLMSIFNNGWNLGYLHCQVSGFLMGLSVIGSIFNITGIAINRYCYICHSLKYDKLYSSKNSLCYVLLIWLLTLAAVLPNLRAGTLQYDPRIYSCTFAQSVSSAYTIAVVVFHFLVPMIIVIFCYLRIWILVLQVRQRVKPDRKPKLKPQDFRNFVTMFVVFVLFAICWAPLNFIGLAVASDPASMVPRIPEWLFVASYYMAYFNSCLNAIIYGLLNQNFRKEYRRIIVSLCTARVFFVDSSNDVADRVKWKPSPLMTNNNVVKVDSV

In the case of `C=CC(C)(C)c1[nH]c2ccccc2c1[C@H]1[C@H](c2c(C(C)(C)C=C)[nH]c3ccccc23)[C@]2(NC(=O)[C@@H](C)NC2=O)[C@@]12NC(=O)[C@@H](C)NC2=O`, the Activity was determined as 52.4% in assay [1] and 11.3% in assay [3]. The outcome in assay [2] and in assay [4] was inactive.
As to `C=CC(C)(C)c1[nH]c2ccccc2c1[C@@H]1[C@@H](c2c(C(C)(C)C=C)[nH]c3ccccc23)[C@@]2(NC(=O)[C@@H](C)NC2=O)[C@]12NC(=O)[C@@H](C)NC2=O`, the outcome in assay [1] and in assay [3] was Active. Besides, the result in assay [2] and in assay [4] was inactive.
As to `C=CC(C)(C)c1[nH]c2ccccc2c1[C@@H]1[C@@H](c2c(C(C)(C)C=C)[nH]c3ccccc23)[C@@]2(NC(=O)[C@H](C)NC2=O)[C@]12NC(=O)[C@H](C)NC2=O`, the result in assay [1] and in assay [3] was Active. Moreover, the outcome in assay [2] and in assay [4] was inactive.
Turning to `C=CC(C)(C)c1[nH]c2ccccc2c1[C@H]1[C@H](c2c(C(C)(C)C=C)[nH]c3ccccc23)[C@]2(NC(=O)[C@H](C)NC2=O)[C@@]12NC(=O)[C@H](C)NC2=O`, the outcome in assay [1] and in assay [3] was Active. Also, the result in assay [2] and in assay [4] was inactive.
